The results in this text go back to ChEMBL document CHEMBL1139049, “Highly potent 3-pyrroline mechanism-based inhibitors of bovine plasma amine oxidase and mass spectrometric confirmation of cofactor derivatization” (Bioorg Med Chem, 2007).

The source made the active and inactive calls. No cut-off for these calls is given here.

Assay [1] can be described thus: (§1) Inhibition of BPAO after 20 mins by benzylamine assay. Details: species or system Bos taurus. The method, boiled down:
(§2)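 Bovine plasma amine oxidase (~1 μM) preincubated with varying inhibitor concentrations at 30 °C in 50 mM sodium phosphate, pH 7.2. Aliquots taken over time were assayed for residual activity by the benzylamine assay, with benzaldehyde formation followed at 250 nm. The value is the concentration giving 50% inactivation at a fixed 20 min.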

The species entered for assay [2] is Bos taurus. The assay is described as follows: Ratio of kinact to Ki for BPAO. The method, boiled down: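 Inactivation of ~1 μM BPAO by varying inhibitor concentrations, at 30 °C in 50 mM sodium phosphate, pH 7.2. Residual activity in time aliquots was read by benzylamine oxidation (benzaldehyde, 250 nm). Log activity versus time gave pseudo-first-order rates, and kinact and Ki were obtained from Kitz–Wilson plots.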

For assay [3], the species on record is Bos taurus. Put plainly: Inhibition of BPAO assessed as redox cycling activity by NBT assay. The method, boiled down:
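BPAO was inactivated by preincubation with inhibitor in 50 mM sodium phosphate, pH 7.2. The inactivated preparations were then tested for TPQ cofactor redox cycling by the standard sodium glycinate nitroblue tetrazolium staining assay.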

Assay [4] is filed under the species Bos taurus. The description is as §1. The method, boiled down:
as §2

For `C[n+]1ccc(C2=CCNC2)cc1`, the IC50 – broadly, the midpoint of a concentration-inhibition curve – in assay [1] was more than 1000 µM.
With `C1=C(c2nccc3ccccc23)CNC1`, the Ratio in the assay listed under Bos taurus [2] is 40 mM⁻¹ min⁻¹. Further, the midpoint of inhibition in assay [1], the IC50, lay at 0.86 µM. The result in the assay filed under Bos taurus [3] was Active.
In the case of `C1=C(c2ccncc2)CNC1`, the Ratio in the assay filed under Bos taurus [2] was 1.2 mM⁻¹ min⁻¹. Also, in the assay filed under Bos taurus [4], the Kinact amounted to 0.091 min⁻¹. In addition, in assay [1], inhibition was half-maximal at 50 µM (IC50) and the Ki (commonly the equilibrium dissociation constant of an inhibitor or competing ligand from its target) was 76 µM. Besides, in the assay listed under Bos taurus [3], the result was Active.
Turning to `Fc1c(F)c(F)c(C2=CCNC2)c(F)c1F`, the Ratio in the assay listed under Bos taurus [2] was 6 mM⁻¹ min⁻¹. This compound returned an IC50 in assay [1] of 6.1 µM. Besides, the result in the assay filed under Bos taurus [3] was Active.
`C1=C(c2cccnc2)CNC1`: the Ratio in the assay listed under Bos taurus [2] amounted to 24 mM⁻¹ min⁻¹. The compound further displayed an IC50 in assay [1] of 1.5 µM.
For `C1=C(c2ccccn2)CNC1`, the Ratio in the assay filed under Bos taurus [2] amounted to 65 mM⁻¹ min⁻¹. The compound also displayed an IC50 in assay [1] of 0.75 µM.
With `C[n+]1cccc(C2=CCNC2)c1`, in assay [1], the IC50 was found to be 500 µM.
On to `C1=C(c2ccc3ccccc3n2)CNC1`, for which the Ratio in the assay listed under Bos taurus [2] is 13 mM⁻¹ min⁻¹. Further, the IC50 in assay [1] was 2.7 µM.
